Measurements taken from PMC9727797 (Molecular Biology of the Cell, 2022).

Key:
RPE-1 cells = assay: Live cell imaging of metaphase duration; assay type: cell-based, human; conditions: Munesib-1 50 µM, Fift-IN and GW108X 25 µM
KIF15-N700 = target: T1, KIF15-N700 (Homo sapiens, UniProt Q9NS87); assay: Microtubule gliding assay; assay type: biochemical; conditions: 25 µM, singlicate
T1 sequence (Q9NS87 1-700 limits assumed): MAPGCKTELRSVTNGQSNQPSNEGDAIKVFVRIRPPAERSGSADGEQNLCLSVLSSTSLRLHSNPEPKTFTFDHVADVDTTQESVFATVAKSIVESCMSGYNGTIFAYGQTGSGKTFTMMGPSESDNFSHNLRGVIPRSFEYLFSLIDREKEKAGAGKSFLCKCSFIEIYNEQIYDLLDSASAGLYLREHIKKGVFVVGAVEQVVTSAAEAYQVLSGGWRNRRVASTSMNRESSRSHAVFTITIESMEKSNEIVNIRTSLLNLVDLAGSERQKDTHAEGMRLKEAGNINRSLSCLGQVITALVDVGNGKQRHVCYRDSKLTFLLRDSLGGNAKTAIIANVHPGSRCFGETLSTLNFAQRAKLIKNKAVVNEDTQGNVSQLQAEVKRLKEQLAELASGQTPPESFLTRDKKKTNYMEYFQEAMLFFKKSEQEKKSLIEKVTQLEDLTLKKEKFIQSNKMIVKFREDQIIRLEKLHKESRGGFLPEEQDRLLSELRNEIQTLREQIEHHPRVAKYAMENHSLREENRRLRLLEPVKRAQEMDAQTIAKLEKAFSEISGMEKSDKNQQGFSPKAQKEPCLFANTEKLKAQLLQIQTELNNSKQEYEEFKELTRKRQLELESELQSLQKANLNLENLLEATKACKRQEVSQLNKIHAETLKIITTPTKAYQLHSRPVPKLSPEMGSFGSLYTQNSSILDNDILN
How it was run: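 His6-KIF15-N700 was expressed in High Five insect cells, then purified by Ni-NTA and Superdex 200 gel filtration. Microtubule gliding was imaged every 5 s for 1 min at 100×. Velocity was taken as distance travelled in 1 min, from ≥15 microtubules at each of three slide locations (n ≥ 50 per slide). Concentration-response curves used eight concentrations from 10 nM up to 30 or 100 µM, in triplicate. Single-point derivative tests used 25 µM.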

KIRC-1 cells = assay: Preanaphase spindle monopolarity, KIRC-1 cells; assay type: cell-based, human; conditions: 25 µM
How it was run: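 TP53–/– RPE-1 and KIRC-1 cells were grown in DMEM with 10% FBS, penicillin and streptomycin; KIRC-1 medium also contained 10 μM STLC. Cells on coverslips were treated overnight with increasing test-compound concentrations or DMSO. They were then methanol-fixed and stained for KIF15, tubulin and DNA. Preanaphase spindles were scored monopolar or bipolar, in triplicate with n = 100 per replicate (± SEM).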

TP53–/– RPE-1 cells = assay: STLC selection; assay type: cell-based, human; conditions: 24 d; 10 μM STLC; some cells acquired resistance and formed colonies

**Q.** O=C1Nc2ccc(C(=O)c3ccco3)cc2/C1=C/c1cc(Cl)c(O)c(Cl)c1 [GW108X, reference compound] was tested. Which “metaphase duration (metaphase plate formation until anaphase onset)” value (RPE-1 cells) did it give?
**A.** significant increase in metaphase duration

**Q.** CSc1ncc2c(n1)-c1ccc(C(=O)O)cc1N(C)S2(=O)=O [M-201, 6-methyl-2-(methylthio)-6H-benzo[c]pyrimido[4,5-e][1,2]thiazine-8-carboxylic acid 5,5-dioxide] was tested. Which “% inhibition of KIF15 microtubule gliding activity” value (KIF15-N700) did it give?
**A.** blocked KIF15 activity as effectively as Munesib-1

**Q.** How did the “monopolarity index compared with the parent compound” value (KIRC-1 cells) turn out when CSc1ncc2c(n1)-c1ccc(C(=O)N3CCNCC3)cc1N(C)S2(=O)=O [M-205, (6-methyl-2-(methylthio)-5,5-dioxido-6H-benzo[c]pyrimido[4,5-e][1,2]thiazin-8-yl)(piperazin-1-yl)methanone] was run?
**A.** substantially increased the monopolarity index

**Q.** Which “% inhibition of KIF15 microtubule gliding activity” value (KIF15-N700) does the source give for CSc1ncc2c(n1)-c1ccc(CO)cc1N(C)S2(=O)=O [M-206, 8-(hydroxymethyl)-6-methyl-2-(methylthio)-6H-benzo[c]pyrimido[4,5-e][1,2]thiazine 5,5-dioxide] here?
**A.** blocked KIF15 activity as effectively as Munesib-1

**Q.** With N[C@@H](CSC(c1ccccc1)(c1ccccc1)c1ccccc1)C(=O)O [STLC, S-trityl-L-cysteine] as the compound, how does the “cell killing by STLC alone” value (TP53–/– RPE-1 cells) read?
**A.** killed the majority
